Laboratory results from paper PMC7894042 (ACS chemical neuroscience, 2020).
Read-outs that look alike come from different tables or passages of the source.

How the values were obtained:
[1] = Fluorophore characterization: emission spectra in solvents; assay type: physicochemical; settings: fluorometer
Outline: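 JP-N3 emission spectra were recorded in toluene, acetone, MeOH and H2O. Each spectrum was fitted with a single six-component split pseudo-Voigt curve to give a reference line shape.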

Kv2.1 channels = target: T1, Kv2.1 channels (Rattus norvegicus, UniProt P15387); settings: values for GxTX are from ref [23], cited from earlier work
T1 sequence (P15387 1-857): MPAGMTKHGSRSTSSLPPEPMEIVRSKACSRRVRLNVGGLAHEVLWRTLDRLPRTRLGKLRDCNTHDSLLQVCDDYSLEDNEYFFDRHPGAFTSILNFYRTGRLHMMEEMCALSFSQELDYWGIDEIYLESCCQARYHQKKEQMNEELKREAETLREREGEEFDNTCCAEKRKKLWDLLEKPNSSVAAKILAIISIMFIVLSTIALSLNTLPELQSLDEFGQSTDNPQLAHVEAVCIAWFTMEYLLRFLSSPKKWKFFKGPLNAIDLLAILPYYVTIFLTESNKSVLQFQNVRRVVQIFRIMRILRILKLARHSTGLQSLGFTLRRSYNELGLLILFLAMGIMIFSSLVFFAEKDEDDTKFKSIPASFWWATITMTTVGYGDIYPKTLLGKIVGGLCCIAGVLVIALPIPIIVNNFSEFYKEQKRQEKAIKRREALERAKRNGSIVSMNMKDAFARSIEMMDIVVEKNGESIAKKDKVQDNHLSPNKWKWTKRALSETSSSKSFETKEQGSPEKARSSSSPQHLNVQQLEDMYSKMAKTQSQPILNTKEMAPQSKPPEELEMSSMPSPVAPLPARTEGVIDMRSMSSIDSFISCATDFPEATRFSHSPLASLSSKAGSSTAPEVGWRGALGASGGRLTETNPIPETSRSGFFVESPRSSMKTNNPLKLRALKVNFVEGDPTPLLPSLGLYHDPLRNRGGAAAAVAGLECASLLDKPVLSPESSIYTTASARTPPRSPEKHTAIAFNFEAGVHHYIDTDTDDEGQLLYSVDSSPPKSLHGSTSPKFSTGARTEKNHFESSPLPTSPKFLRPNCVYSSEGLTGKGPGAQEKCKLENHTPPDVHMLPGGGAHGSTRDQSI

Kv2.1 closed state VSD = settings: ref [22], cited from earlier work; for effect on channel opening / gating charge: Kv2.1
mice = settings: injected into mice; no reference or experiment given; cited from earlier work

Molecule	emission peak in MeOH ([1]; 200 nM JP-N3, anhydrous MeOH) [nm]	emission peak in hydrocarbon ([1]; 200 nM JP-N3, anhydrous hydrocarbon solvent) [nm]	Kd (Kv2.1 channels; 0 mV) [nM]	koff (Kv2.1 channels; 0 mV)	kon (Kv2.1 channels; 0 mV)	Kd (Kv2.1 channels; −100 mV) [nM]	koff (Kv2.1 channels; −100 mV)	kon (Kv2.1 channels; −100 mV)	effect on channel opening / gating charge (Kv2.1 closed state VSD)	toxicity (mice)	affinity for Kv2.1 closed state VSD relative to its open state (Kv2.1 closed state VSD) [fold]
[N-]=[N+]=NCc1cc(=O)cc2oc3c4c5c(cc3nc1-2)CCCN5CCC4 [JP-N3, 10-(azidomethyl)-julolidino-phenoxazinone]	640	609									
Met35Nle guangxitoxin-1E [GxTX]			1520 ± 810	38 ± 9 × 10^−3 s^−1	2.5 ± 1.2 × 10^−5 s^−1 nM^−1	2.55 ± 1.01	0.84 ± 0.18 × 10^−3 s^−1	3.30 ± 1.10 × 10^−4 s^−1 nM^−1	inhibiting early, fast gating charge transitions		
guangxitoxin-1E (EGECGGFWWKCGSGKPACCPKYVCSPKWGLCNFPMP; UniProt P84835 1-36, looked up) [GxTX-1E]									shifting channel opening to more depolarized potentials	no toxicity up to 10 mg/kg	5400
